# Compounds with a hit are over-represented: about 2.2% of the library has one in this group of screens.
# Rtt109 Vps75 = blocks Candida albicans Rtt109/Vps75 acetyltransferase activity; purified Rtt109/Vps75, ThioGlo CoA-SH fluorescence, 4 h; inhibition, % at 34.9 µM; hit rate 0.16% among 330,000;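 active = inhibition of at least 50% in every replicate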
# dFosB act-1 = activators of mouse delta FosB homodimer | P13346 | purified delta FosB, TAMRA-CDK5 oligo fluorescence polarization; percent of positive-control signal above neutral wells | activation, % at 25 µM | hit rate 0.99% among 340,000 | AID 493131;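 active = mean activation above about 17%, with every replicate also reaching it, limit read from the data, passing the limit was not always enough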
# Target sequence (P13346 whole entry, looked up): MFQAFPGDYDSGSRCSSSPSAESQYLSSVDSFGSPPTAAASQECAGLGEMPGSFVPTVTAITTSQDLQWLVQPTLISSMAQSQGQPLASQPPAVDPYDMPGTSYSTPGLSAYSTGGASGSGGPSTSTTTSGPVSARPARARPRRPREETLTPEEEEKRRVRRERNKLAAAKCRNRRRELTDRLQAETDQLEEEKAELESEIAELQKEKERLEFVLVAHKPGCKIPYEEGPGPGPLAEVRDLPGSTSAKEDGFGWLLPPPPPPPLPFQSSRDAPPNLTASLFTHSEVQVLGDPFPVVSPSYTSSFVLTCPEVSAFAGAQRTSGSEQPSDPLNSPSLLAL
# CDK5 inh = inhibitors of human CDK5/p35 kinase. hit rate 0.01% among 330,000. Recombinant CDK5/p35, ADP-Glo luminescence, 60 min. AID 488839. inhibition, % at 10 µM. Q00535+Q15078;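 active = highest replicate inhibition of at least 50% and at least 75% of replicates reaching 50%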;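 note: plate controls were DMSO neutral control for no effect and GW8510 at 10 µM for full effect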
# CAL PDZ FP-1 = blocks peptide binding to the human CAL PDZ domain. Q9HD26. purified CAL PDZ, TMR-peptide fluorescence polarization, 1 h. inhibition, % at 24.9 µM. hit rate 0.92% among 300,000. AID 602252;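 active = mean inhibition of at least 30% with at least half of replicates also reaching 30%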;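 note: 0% = DMSO neutral control and 100% = excess unlabeled competitor peptide PRC23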
# CAL PDZ FP-2 = blocks peptide binding to human CAL PDZ domain; purified CAL PDZ, TMR-peptide fluorescence polarization, 1 h; inhibition, % at 20 µM; hit rate 0.02% among 330,000;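 active = highest replicate inhibition of at least 40%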;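 note: plate controls were DMSO neutral control wells for no effect and unlabeled competitor peptide control wells for full effect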
#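 Material – purified CerCALP PDZ construct · Detection – FP readout, S and P plane fluorescence · Measure – percent inhibition from loss of millipolarization · Controls – unlabelled peptide for full inhibition, DMSO wells as neutral · Probe or stimulus – TMR-labelled reporter peptide T*-PRC34 bound in PDZ groove · Times – 1 h at RT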
# Dyrk1A ADPGlo = Dyrk1A (rat) kinase inhibition. hit rate 0.43% among 310,000. Q63470. ADP-Glo luminescence, NFATc1 peptide. inhibition, % at 12.5 µM; in the data active = inhibition above about 50%;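 note: plate controls were vehicle with enzyme for no effect and no enzyme for full effect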
# dFosB act-2 = enhances mouse delta FosB homodimer binding to DNA; shares compounds with dFosB act-1; activation, % at 24.9 µM; AID 588690; purified delta FosB, TAMRA-CDK5 oligo fluorescence polarization; normalised: neutral wells 0, positive control 100; 2,400 tested, under 10 active;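 active = highest replicate activation at or above 34% and every replicate reaching that threshold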;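 note: higher polarization means more probe DNA bound by delta FosB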
# The depositor's hits bear a star; · = no result shown.
SMILES,Rtt109 Vps75,dFosB act-1,CDK5 inh,CAL PDZ FP-1,CAL PDZ FP-2,Dyrk1A ADPGlo,dFosB act-2
COc1ccc(NC(=O)CCCn2c(=O)c3sccc3n(Cc3ccc(C)cc3)c2=O)cc1,7,29*,0,·,-1,-6,-1
O=C(O)CC(NC(=O)CCc1ccccc1)c1ccc(Cl)cc1 (stereo not given),0,5,-7,·,-1,·,·
O=Cc1cccn1-c1ccc2ccccc2c1,2,-6,-1,2,-4,-3,·
COc1ccccc1NC(=O)Nc1c(C)nn(C)c1C,0,-2,1,-5,-2,·,·
O=C(NNC(=O)c1cccs1)c1cccc(F)c1,-5,-1,0,0,0,3,·
COc1ccccc1-n1nc(C(=O)Nc2ccc3c(c2)OCO3)c2ccccc2c1=O,-2,24*,0,-2,-1,-7,1
CC(=O)N(C)c1ccc(OCC(O)Cn2c3ccc(Cl)cc3c3cc(Cl)ccc32)cc1 (stereo not given),-4,-3,-2,-4,-1,-3,·
COc1ccc(NC(=O)CCC(=O)Nc2nnc(C3CCCCC3)s2)c(OC)c1,-3,7,-2,-2,-3,-3,·
CCOC(=O)c1c(NC(=O)C2c3ccccc3Oc3ccccc32)sc(C(N)=O)c1C,1,32*,0,-8,1,6,2
O=C1Nc2ccccc2Oc2cc([N+](=O)[O-])ccc21,3,13,1,0,-2,·,·
CCOc1ccc(NC(=O)c2ccc(N3CC4CC(C3)c3cccc(=O)n3C4)c(NC(=O)CCN3CCOCC3)c2)cc1 (stereo not given),2,4,0,-6,-3,-2,·
Cc1csc(NC(=O)c2cc3c(s2)-c2ccccc2OC3)n1,-22,35*,-1,·,0,3,-2
COc1cc(C(=O)NCc2ccc(S(N)(=O)=O)cc2)ccc1OCC(=O)Nc1cccc(C(F)(F)F)c1,-11,17*,2,-3,-2,7,1
Cc1ccc(C(=O)OCC(=O)Nc2cccc(Cl)c2C)c(O)c1,0,20*,1,-3,-3,0,0
C/C(=N\Nc1nc2ccccc2[nH]1)c1ccc([N+](=O)[O-])cc1,-21,21*,1,3,0,1,2
COc1ccc2nc(C)cc(Nc3ccc(C)cc3)c2c1,10,8,1,8,-4,5,·
Cc1cccc(NC(=O)NNC(=O)c2cc(-c3ccccc3Cl)nc3ccccc23)c1,-25,20*,0,·,-2,7,0
Cc1ccc(NC(=O)NNC(=O)COc2ccc([N+](=O)[O-])cc2)cc1C,-4,32*,-5,·,-1,·,-10
COc1cccc(NC(=S)/C(=C(\[O-])c2ccc([N+](=O)[O-])cc2)[n+]2ccccc2)c1,-2,-1,-3,-3,-3,4,·
O=C(NCc1ccc(F)cc1)NC(=O)c1ccc(Cl)cc1,7,32*,0,-4,-3,-1,5
CN(C)CCCn1cnc2c1c(=O)[nH]c(=O)n2Cc1ccccc1,0,1,1,0,2,-2,·
CCOc1ccc2nc(NC(=O)CC3Oc4ccccc4NC3=O)sc2c1 (stereo not given),-2,29*,1,-1,-3,-4,3
O=S(=O)(CC=CCS(=O)(=O)c1ccccc1)c1ccccc1,-4,12,1,-5,0,1,·
CCCCCCCCC(=O)Nc1cc(C)ccc1OC,8,-5,1,-6,·,5,·
O=C(NCc1ccco1)c1ccc2c(=O)n(Cc3ccco3)c(SCC(=O)N3CCCC3)nc2c1,-4,-10,-1,·,-3,2,·
SMILES,Rtt109 Vps75,dFosB act-1,CDK5 inh,CAL PDZ FP-1,CAL PDZ FP-2,Dyrk1A ADPGlo,dFosB act-2
CCOC(=O)C1CCCN(C(=O)Cn2ncc3c([nH]c4ccc(C)cc43)c2=O)C1 (stereo not given),6,-9,-2,·,1,-3,·
O=C(NC(=S)NCCN1CCOCC1)c1ccc(Cl)cc1,·,-3,0,-18,-3,33,·
O=C(COC(=O)c1cc(NS(=O)(=O)c2cccs2)ccc1O)Nc1ccc(F)c(F)c1F,1,22*,0,0,-1,9,-19
O=C1CC(C(=O)Nc2ccccc2)S/C(=N\N=C\c2ccco2)N1 (stereo not given),-12,28*,0,-5,0,1,5
O=C1COc2cccnc2N1,-3,3,0,-2,-3,-3,·
CN(C(=O)COC(=O)/C=C/c1ccc(C(F)(F)F)cc1)c1c(N)n(Cc2ccccc2)c(=O)[nH]c1=O,-5,10,1,-2,-2,-10,·
CCCc1cc2c(=O)n(NC(=O)c3nn(C)cc3[N+](=O)[O-])c(C)nc2s1,-2,-3,0,4,0,-4,·
COc1ccc(NC(=O)COC(=O)c2ccc3c(c2)OCCO3)cc1OC,-4,48*,-1,-6,0,·,2
Cc1cc(N2CCN(c3nc(-c4ccc([N+](=O)[O-])cc4)cs3)CC2)c2ccccc2n1,-7,26*,-2,3,-1,0,-2
CC(C)C[C@H]1CNC(=S)N1CC1CCCN1C[C@H](Cc1ccccc1)N1C[C@H](Cc2ccc(O)cc2)N(CC2CCCCCC2)C1=S (stereo not given in full),3,57*,-3,-2,0,·,7
COC(=O)c1ccc2c(=O)n(Cc3ccco3)c(SCC(=O)Nc3ccccc3Cl)nc2c1,2,-6,1,-3,0,-7,·
COc1cccc2sc(N(CCCN(C)C)C(=O)c3ccc(S(=O)(=O)N4CCc5ccccc5C4)cc3)nc12,29,30*,-1,-1,-4,-1,1
c1ccc2c(-c3nn[nH]n3)cccc2c1,12,1,·,-1,0,-4,·
O=C(Cn1cnc2sc(-c3ccccc3)cc2c1=O)NCc1ccco1,3,-4,-3,0,0,13,·
CC[C@H](C)[C@@H]1NC(=O)c2cc([N+](=O)[O-])cc(F)c2NCCCC[C@@H](C(N)=O)NC(=O)[C@H](CCCCN)NC1=O,-1,21*,3,1,-1,2,3
Cc1cccc(C(=O)Oc2ccc(/C=N/NC(=O)c3ccc(O)cc3)cc2)c1,-6,34*,-1,-2,0,-1,1

# Assay outcomes from PubChem.
